Jurkat viability: cytotoxicity toward Jurkat cells; inhibition, % at 4 µM; AID 463; Jurkat E6.1 viability, ATP luminescence, 48 h; actives 1.2% (n = 56,000);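 active = inhibition above the mean inhibition of all tested compounds plus 3 SD, cut at about 28% in these data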
HEK293 NFkB inh: lowers PMA/ionomycin-induced NF-kB signal in HEK293 cells; HEK-293 NF-kB luciferase reporter, luminescence; inhibition, % at 3 µM; actives 0.21% (n = 62,000); AID 465;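 active = inhibition above the mean of all tested compounds plus 3 SD, cut at about 40% in these data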
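Signal: luciferase luminescence; Material: HEK-293 cells with stable firefly luciferase reporter driven by four HIV NF-kB elements; Probe or stimulus: PMA with ionomycin; Replication: tested once; Times: 1 h compound pretreatment, then 16 h stimulation at 37 °C, 5% CO2; Benchmarks: DMSO and 10 µM reference inhibitor; Evaluation: per-plate % inhibition versus controls.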
HTR1E agonist: 5-HT1E (human) receptor agonism. activation, % at 6 µM. CHO 5-HT1E Ga15 NFAT-bla reporter, FRET; 0% DMSO wells, 100% control agonist wells. actives 0.69% (n = 65,000). P28566;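 active = activation above a set limit, the screen-wide mean activation plus 3 SD, cut at about 8.5% in these data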
HTR1E antagonist: blocks the human 5-HT1E serotonin receptor; inhibition, % at 6 µM; actives 0.99% (n = 65,000); P28566; CHO 5-HT1E Ga15 NFAT-bla reporter, FRET, antagonist;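 active = inhibition above a set limit, the mean inhibition across every tested compound plus 3 SD, cut at about 29% in these data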;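 note: signal is the 460 over 535 nm emission ratio of beta-lactamase substrate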
5HT1a antag: 5-HT1a (human) receptor antagonism. P08908. inhibition, % at 10 µM. CHO 5-HT1a Ga15 NFAT-bla reporter, antagonist mode. actives 0.68% (n = 62,000);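 active = inhibition above the mean of all tested compounds plus 3 SD, cut at about 43% in these data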;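 note: receptor stimulated by 5-CT agonist at 100 nM near EC80; beta-lactamase reporter measured by ratiometric fluorescence of a cleavable substrate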
Target sequence (P08908 whole entry, looked up): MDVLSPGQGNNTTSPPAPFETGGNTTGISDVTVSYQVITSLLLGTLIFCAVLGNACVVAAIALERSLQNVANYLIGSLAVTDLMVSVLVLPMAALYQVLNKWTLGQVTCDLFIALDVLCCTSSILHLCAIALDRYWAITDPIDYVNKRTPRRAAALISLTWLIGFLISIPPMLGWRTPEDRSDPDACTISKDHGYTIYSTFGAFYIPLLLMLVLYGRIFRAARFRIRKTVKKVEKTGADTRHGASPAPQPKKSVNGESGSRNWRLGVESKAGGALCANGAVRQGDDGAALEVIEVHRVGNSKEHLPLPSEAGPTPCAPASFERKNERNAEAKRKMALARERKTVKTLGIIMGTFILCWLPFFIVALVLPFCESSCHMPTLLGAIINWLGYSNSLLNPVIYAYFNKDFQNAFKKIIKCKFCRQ
HTR1A agonist: activates the human 5-HT1a serotonin receptor | actives 0.56% (n = 65,000) | CHO 5-HT1a Ga15 NFAT-bla reporter, FRET ratio; 0% basal, 100% maximal reference agonist | activation, % at 10 µM | P08908 | AID 567;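 active = activation above the screen-wide mean activation plus 3 SD, cut at about 19% in these data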
A number is an active result; n = inactive; x = no result given. Rows were chosen to be rich in hits. Some 3.3% of all compounds tested hit in one or more screens of this group.

SMILES | Jurkat viability | HEK293 NFkB inh | HTR1E agonist | HTR1E antagonist | 5HT1a antag | HTR1A agonist
COCC(C)n1c(C)cc(C(=O)COC(=O)c2c(NC(C)=O)sc(C)c2C)c1C (centres undefined) | n | n | n | n | n | n
O=C(NCc1ccco1)c1cc2ccc(O)cc2oc1=O | n | n | 38 | n | n | 189
N#Cc1c(N)nc(SCc2ccccn2)c(C#N)c1-c1cccs1 | x | x | n | 30 | x | n
O=c1c2c(nc3nc(SCc4ccccc4)[nH]n13)CCC2 | n | n | n | n | n | n
O=C(CSc1nnnn1-c1ccccc1)Nc1nsc(-c2ccc(Cl)cc2)n1 | n | n | n | n | 50 | n
COc1ccccc1N1CCN(Cc2ccsc2)CC1 | n | n | 20.9 | n | n | 40.3
C/C(N)=C(/C#N)C(=O)CN1CCCCC1 | n | n | n | n | n | n
Cc1nn(C(C)C(=O)O)c2ccccc12 (centres undefined) | n | n | n | n | n | n
CC1(C)Cc2c(C#N)c(NCc3ccco3)nc(-c3ccco3)c2CO1 | x | x | 11 | n | x | 54
CC(C)Oc1cccc(C(=O)Nc2ccc(N3CCN(S(C)(=O)=O)CC3)cc2)c1 | n | n | n | n | n | n
O=C(CSc1nccn1-c1ccc(F)cc1)Nc1ccc2c(c1)OCO2 | n | n | 14 | n | n | n
Cc1ccc(-c2cc(C(F)F)n3ncc(C(=O)N4CCN5CCCC5C4)c3n2)cc1 (centres undefined) | n | n | n | n | n | n
CCCCn1nc(NC(=O)c2cccs2)c2cc3cc(OC)ccc3nc21 | n | n | n | n | n | 22
COCCNC(=O)CSc1nc2ccccc2c(=O)n1CCCC(=O)NCc1ccccc1 | x | n | n | n | n | 26
O=C(Nc1nc(-c2nc3ccccc3s2)cs1)c1ccc(S(=O)(=O)N2CCOCC2)cc1 | 50 | n | n | n | n | n
COc1ccc(CN2CCCC(C(=O)N3CCCC3)C2)cc1 (centres undefined) | n | n | n | n | n | n
CC1=C(C)[N+](=O)C2CCCCC2N1[O-] (centres undefined) | n | n | n | n | n | n
CCCn1c(SCC(=O)N2CCN(S(=O)(=O)c3ccc(Cl)cc3)CC2)n[nH]c1=O | n | n | 9.0 | n | n | n
O=C(NC1CCCCC1)C(c1cccs1)N(Cc1cccs1)C(=O)c1ccco1 (centres undefined) | n | n | n | n | 50.3 | n
Cc1c(NC(=O)CSc2nnc(-c3cccc(Cl)c3)o2)c(=O)n(-c2ccccc2)n1C | n | n | n | n | n | n
O=C(Nc1ccc2c(c1)OCO2)N1CCN(S(=O)(=O)c2ccc(Cl)cc2)CC1 | n | n | 14 | n | n | n
O=C(Nc1ccc2c(c1)OCO2)c1cnn2cccnc12 | n | n | n | n | n | n
COc1ccc(Cc2nnc(-c3cccc(C)c3)o2)cc1OC | n | n | n | n | n | n
CCOC(=O)c1cnc2c(OC)cccc2c1N1CCN(c2ccc(OC)cc2)CC1 | n | n | n | n | n | n
Cc1ccc(C)c(OCCCC(=O)Nc2ccc(N3CCOCC3)cc2)c1 | n | n | n | n | n | 26
SMILES | Jurkat viability | HEK293 NFkB inh | HTR1E agonist | HTR1E antagonist | 5HT1a antag | HTR1A agonist
CN(C)CCN(Cc1ccccc1)c1ccnc(N(C)C)c1C#N | n | n | 21 | n | n | n
CS/C(=N\S(=O)(=O)c1cccs1)NC(=O)CSc1nc2ccccc2s1 | n | n | n | n | n | n
O=C(C1CCN(Cc2ccc(OCc3ccccc3)cc2)CC1)N1CCCC1 | n | n | 11 | n | n | n
Cc1ccc(S(=O)(=O)N2CCN(C(=O)N3CCOCC3)C2C)cc1 (centres undefined) | n | n | n | n | n | n
COc1ccc(OC)c(NC(=O)C2C3CCC(C3=C(C)C)C2C(=O)O)c1 (centres undefined) | n | n | n | n | n | n
CCCCS(=O)(=O)/C=C\C1C2C=CC(C2)C1S(=O)(=O)CCCC (centres undefined) | n | n | n | n | n | n
COc1cccc(C(=O)Nc2nc(-c3ccc(S(=O)(=O)N4CCOCC4)cc3)cs2)c1 | n | n | n | n | n | n
COc1cc(S(=O)(=O)N2CCN(c3ccccc3)CC2)ccc1Cl | n | n | n | n | n | n
O=C(Nc1nc2ccccc2[nH]1)c1ccccc1F | 52 | 61 | n | n | n | n
Cc1c(Cc2ccccc2)c(=O)oc2c(CN(C)C)c(O)c(Cl)cc12 | n | n | n | n | n | 20
Cn1ccnc1Sc1nc2ccccc2nc1NS(=O)(=O)c1ccccc1 | n | n | n | n | n | n
Cc1nc2nc(C)c(CCC(=O)NCc3ccc4c(c3)OCO4)c(C)n2n1 | n | n | n | n | n | n
O=C(O)CCCC(=O)Nc1nc(-c2ccccc2)cs1 | n | n | 26 | n | n | n
O=C(CCn1c(=O)sc2ccccc21)NCc1ccccc1 | n | n | n | n | n | n
COc1ccccc1N1CCN(c2cc(N3CCCC3)nc(C)n2)CC1 | n | n | n | n | n | n
CCOC(=O)c1cnc(-n2nc(C)cc2C)nc1NC1CCCCC1 | n | n | n | n | 48 | n
Cc1cccc(C)c1-n1nnnc1SCSc1nnnn1-c1c(C)cccc1C | n | 45 | n | n | n | n
O=C(CN1CCC(NC(=O)Nc2ccccc2-c2ccccc2)CC1)NCc1ccco1 | n | n | n | n | n | n
Cc1cnc(C(=O)Nc2ccccc2-n2cccc2)cn1 | n | n | n | n | n | n
CC(=O)Oc1ccc(N2C(=O)C3C(C2=O)C2(C)C=CC3(C)O2)cc1 (centres undefined) | n | n | n | 64 | 85 | n
COc1ccccc1N1CCN(C/C(O)=C(\C#N)c2nc(-c3ccccc3)cs2)CC1 | n | n | 10.1 | n | n | n
COc1ccc(-c2nnc(SCC(=O)N(Cc3ccccc3)C(C)(C)C)o2)cc1OC | n | n | n | n | n | n
CC(C)(C)NS(=O)(=O)c1cccc(S(=O)(=O)c2cccc(S(=O)(=O)NC(C)(C)C)c2)c1 | n | n | n | n | n | n
CCCCn1c(-c2ccccc2)nc2c(=O)n(C)c(=O)[nH]c21 | n | n | n | n | n | n
Cc1nn(C)c(C)c1S(=O)(=O)N(CC(=O)NCc1cccs1)c1ccc(C(C)C)cc1 | n | n | n | n | n | n
SMILES | Jurkat viability | HEK293 NFkB inh | HTR1E agonist | HTR1E antagonist | 5HT1a antag | HTR1A agonist
COc1ccc(CC(=O)Nc2nc(C)cs2)cc1OC | 37 | n | n | n | n | n
CCCC(=O)N=C1SC2CS(=O)(=O)CC2N1c1ccc(CC)cc1 (centres undefined) | x | n | n | n | n | n
CCOc1ccc(NC(=O)c2ccc3c(c2)N(Cc2ccc(F)cc2)C(=O)CS3=O)cc1 (centres undefined) | n | n | n | n | n | n
O=C(Nc1nc(-c2ccc(S(=O)(=O)N3CCCC3)cc2)cs1)c1cccs1 | n | n | n | n | n | n
Cc1nnc2sc(-c3cc4ccccc4o3)nn12 | n | n | n | n | n | n
COc1ccc(N2C(=O)C3CCCN3C2c2ccccc2OC)cc1 (centres undefined) | n | n | n | n | n | n
CCOC(=O)CN(C(=O)CSc1nnc(-c2ccc(OC)c(OC)c2)o1)c1ccc(F)cc1 | n | n | n | n | n | 22
CCOC(=O)Cn1c(=O)c2c(nc(Br)n2Cc2ccc(Cl)cc2)n(C)c1=O | n | n | n | n | n | n

Screening data (PubChem BioAssay)
